Measured values published in ChEMBL document CHEMBL1134439, “Radioiodinated styrylbenzenes and thioflavins as probes for amyloid aggregates” (J Med Chem, 2001).

Biological target: Amyloid-beta precursor protein (Homo sapiens, UniProt P05067)
Assay: Inhibition constant for aggregates of amyloid beta compared to [125I]IMSB
Procedure, shortened: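 Aβ(1-40) or Aβ(1-42) aggregated at 0.5 or 0.25 mg/mL respectively in pH 7.4 buffer (10 mM sodium phosphate, 1 mM EDTA), 37 °C, 36-42 h with shaking. Competition against ¹²⁵I radioligand with fibrils 10-50 nM (final), 10% EtOH, 1 mL. Incubation 3 h room temperature. Bound ligand collected by GF/B filtration, γ-counted. Ki by nonlinear regression. Mean ± SEM, three experiments in duplicate.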

Sequence of Amyloid-beta precursor protein (P05067 whole entry): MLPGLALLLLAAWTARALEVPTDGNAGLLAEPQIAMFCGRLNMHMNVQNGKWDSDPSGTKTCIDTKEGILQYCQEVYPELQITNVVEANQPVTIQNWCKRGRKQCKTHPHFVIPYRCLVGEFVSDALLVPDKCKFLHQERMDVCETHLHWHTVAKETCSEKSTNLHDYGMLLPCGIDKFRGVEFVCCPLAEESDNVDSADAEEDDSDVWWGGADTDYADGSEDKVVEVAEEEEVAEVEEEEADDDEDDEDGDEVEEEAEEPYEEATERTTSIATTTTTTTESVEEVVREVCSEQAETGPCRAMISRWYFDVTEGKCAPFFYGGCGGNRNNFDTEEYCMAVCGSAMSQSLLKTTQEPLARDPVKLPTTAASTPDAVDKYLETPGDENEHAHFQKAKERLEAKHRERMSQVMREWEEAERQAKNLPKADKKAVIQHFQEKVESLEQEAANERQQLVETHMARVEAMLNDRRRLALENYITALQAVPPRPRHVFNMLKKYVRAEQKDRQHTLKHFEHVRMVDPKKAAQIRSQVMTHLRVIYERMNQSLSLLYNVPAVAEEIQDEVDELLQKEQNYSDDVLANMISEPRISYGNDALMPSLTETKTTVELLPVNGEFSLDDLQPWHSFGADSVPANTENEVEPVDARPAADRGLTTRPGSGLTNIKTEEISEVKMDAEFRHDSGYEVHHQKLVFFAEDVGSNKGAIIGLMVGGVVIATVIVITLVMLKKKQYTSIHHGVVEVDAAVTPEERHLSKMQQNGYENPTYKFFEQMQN

- Ki: > 2400 nM
Compound: CN1CCN(c2ccc(-c3nc4ccc(Br)cc4s3)cc2)CC1
